Experimental data: ChEMBL document CHEMBL1177766, “2-Substituted N-aryl piperazines as novel triple reuptake inhibitors for the treatment of depression” (Bioorg Med Chem Lett, 2010)

Assay: Clearance in human liver microsomes assessed per mg of protein by LC/MS analysis
Type: ADME, Microsome
Outline: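 Human liver microsomes at 0.5 mg/mL protein. Reaction started with NADPH, run at 37 °C without shaking. Aliquots taken at 0.1, 10, 20 and 30 min for LC/MS analysis. Clearance expressed in µL/min/mg.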

Row | SMILES | microsomal CLint [µL/min/mg]
1 | c1ccc(CC2CNCCN2c2ccc3[nH]ccc3c2)cc1 (stereo not drawn) | 43.3
2 | c1ccc(CC2CNCCN2c2ccc3[nH]ncc3c2)cc1 (stereo not drawn) | 3.8
3 | Fc1cc(N2CCNCC2Cc2ccccc2)cc2cc[nH]c12 (stereo not drawn) | 16.8
